Data: ChEMBL document CHEMBL1124118, “Design, synthesis, and antineoplastic activity of 2'-deoxy-2'-methylidenecytidine” (J Med Chem, 1988)
In brackets after ≈: the same amount, converted by molar mass.

Legend:
Assay type in all cases: functional, cell-based
CCRF-CEM = test: In vitro inhibitory effect on growth of human T-cell acute lymphoblastoid leukemic CCRFCEM cell lines.
Summary of the method: (§1)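 MTT growth-inhibition assay (Carmichael method). Tumor cells seeded at 1 × 10^4 per well and incubated with or without compound for 72 h. MTT then added and OD(550-660 nm) read. % inhibition = [1 − (OD sample / OD control)] × 100. IC50 (μg/mL) taken as the concentration giving 50% inhibition of cell growth.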

K562 = test: In vitro inhibitory effect on growth of human chronic myelogenous leukemic K562 cell lines.; summary of the method: as §1
L1210 = test: In vitro inhibitory effect on growth of mouse leukemic L1210 cell lines.; summary of the method: as §1
MOLT-4 = test: In vitro inhibitory effect on growth of human T-cell acute lymphoblastic leukemic MOLT 4 cell lines.; summary of the method: as §1
SW480 = test: In vitro inhibitory effect on growth of human colon adenocarcinoma cell lines (SW480).; summary of the method: as §1
T-24 = test: In vitro inhibitory effect on growth of human bladder transitional-carcinoma cell lines (T24).; summary of the method: as §1
TE-2 = test: In vitro inhibitory effect on growth of human esophagus […] cell lines (TE2).; summary of the method: as §1
PC10 [1] = test: In vitro inhibitory effect on growth of human lung squamous cell carcinom cell lines (PC10).; summary of the method: as §1
PC10 [2] = test: In vitro inhibitory effect on growth of human lung squamous cell carcinoma cell lines (PC10).
Summary of the method: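 Cells seeded at 1 × 10^4/well and incubated with or without compound for 72 h. MTT was then added and OD(550-660 nm) was read. % inhibition = [1 − (OD of sample well / OD of control well)] × 100. IC50 (μg/mL) is the concentration giving 50% inhibition of cell growth.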

C=C1C(n2ccc(N)nc2=O)O[C@H](CO)[C@@H]1O (some centres undefined)
IC50 (CCRF-CEM): 0.047 µg/mL (≈ 0.196 µM) | IC50 (K562): 1.2 µg/mL (≈ 5.02 µM) | IC50 (L1210): 0.11 µg/mL (≈ 0.46 µM) | IC50 (MOLT-4): 0.025 µg/mL (≈ 0.105 µM) | IC50 (SW480): 3.8 µg/mL (≈ 15.9 µM) | IC50 (T-24): 3.7 µg/mL (≈ 15.5 µM) | IC50 (TE-2): 2.9 µg/mL (≈ 12.1 µM) | IC50 (PC10 [1]): 60.5 µg/mL (≈ 253 µM)

Nc1ccn([C@@H]2O[C@H](CO)[C@@H](O)[C@@H]2O)c(=O)n1 [CYTARABINE]
IC50 (CCRF-CEM): 0.065 µg/mL (≈ 0.267 µM) | IC50 (K562): 3.2 µg/mL (≈ 13.2 µM) | IC50 (L1210): 0.097 µg/mL (≈ 0.399 µM) | IC50 (MOLT-4): 0.056 µg/mL (≈ 0.23 µM) | IC50 (PC10 [2]): > 100 µg/mL | IC50 (SW480): > 100 µg/mL | IC50 (T-24): > 100 µg/mL | IC50 (TE-2): > 100 µg/mL

O=c1[nH]cc(F)c(=O)[nH]1 [FLUOROURACIL]
IC50 (CCRF-CEM): 40 µg/mL (≈ 308 µM) | IC50 (K562): 38 µg/mL (≈ 292 µM) | IC50 (L1210): 0.32 µg/mL (≈ 2.46 µM) | IC50 (MOLT-4): 3.8 µg/mL (≈ 29.2 µM) | IC50 (PC10 [2]): > 100 µg/mL | IC50 (SW480): 3.3 µg/mL (≈ 25.4 µM) | IC50 (T-24): 6.1 µg/mL (≈ 46.9 µM) | IC50 (TE-2): 3.9 µg/mL (≈ 30 µM)
